Drawing on ChEMBL document CHEMBL1121917, “Structure--activity relationships in a broad-spectrum anthelmintic series. Acid chloride phenylhydrazones. 1. Aryl substitutions and chloride variations” (1981), this text covers Reduction and Parasite_Clearance for 2 compounds.

For assay [1], the species on record is Canis familiaris. Description: Percent reduction in Uncinaria eggs per gram, after oral treatment of 100 mg/dog dose of compound in a single treatment. It is filed as functional, Canis lupus familiaris, Egg. In outline:
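Dogs naturally infected with Toxascaris leonina were experimentally infected with mixed Ancylostoma caninum and Uncinaria stenocephala larvae. Finely ground compound was given orally in gelatin capsules. Three egg count determinations were made before and three after treatment in each experiment.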

Assay [2] has as its system Ovis aries. Description: Percent reduction in Trichostrongylus eggs per gram, after treatment with 100 mg/kg dose of compound perorally in sheep. It is filed as functional, Egg. The conditions noted are these: route oral. Summed up:
(§1)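 Naturally parasitized lambs, dosed orally either with a suspension by stomach tube or with finely ground compound in gelatin capsules by balling gun. Activity was scored by the clinical test method, meaning a significant fall in helminth egg counts after treatment.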

In assay [3] the test system is Ovis aries. The assay is described as follows: Percent reduction in Ostertagia eggs per gram, after treatment with 100 mg/kg dose of compound perorally in sheep. The conditions noted are these: route oral. It is filed as functional, Egg. Summed up:
(§2)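 Naturally parasitized lambs were dosed orally at the stated mg/kg. Dosing was either as a suspension of finely ground compound by stomach tube, or as ground compound weighed into gelatin capsules and given by balling gun. Activity was scored by the clinical test method: the decrease in posttreatment helminth eggs per gram.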

In assay [4] the test system is Ovis aries. Description: Percent reduction in Moniezia eggs per gram, after treatment with 100 mg/kg dose of compound perorally in sheep. It is filed as functional, Egg. To be noted: route oral. Summed up: as §2
Assay [5] deals with Ovis aries. Description: Percent reduction in Oesophagostomum eggs per gram, after treatment with 100 mg/kg dose of compound perorally in sheep. It is filed as functional, Egg. To be noted: route oral. In outline: as §2
For assay [6], the system named is Ovis aries. Description: Percent reduction in Trichuris eggs per gram, after treatment with 100 mg/kg dose of compound perorally in sheep. It is filed as functional, Egg. The conditions noted are these: route oral. In outline:
as §1

The species named for assay [7] is Mus musculus. The assay is described as follows: Percent clearance of Nematospiroides dubius from mouse after oral treatment of 7.5 mg/mouse/day. The class given is functional. In outline:
(§3)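 Mice naturally carrying Syphacia obvelata were experimentally infected with Nematospiroides dubius and Hymenolepis nana, then grouped after a 2-week prepatency. Finely ground compound was suspended in aqueous 0.10% carboxymethylcellulose, 0.04% polysorbate 80 and 0.0042% polyparaben, and 0.1 mL was given orally by cannula once daily for 4 days to five mice. Necropsy followed 2 days later, scoring presence or absence of each parasite. Control clearance was subtracted from the treated clearance.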

The subject of assay [8] is Ovis aries. Description: Percent reduction in Haemonchus eggs per gram, after treatment with 100 mg/kg dose of compound perorally in sheep. The class given is functional, Egg. The conditions noted are these: route oral. Summed up:
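Naturally parasitized lambs received compound orally, either as the aqueous suspension by stomach tube or as finely ground powder in gelatin capsules by balling gun. Activity was judged by the clinical test method, as a significant decrease in posttreatment helminth egg counts.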

The test system of assay [9] is Ovis aries. Description: Percent reduction in Strongyloides eggs per gram, after treatment with 100 mg/kg dose of compound perorally in sheep. It is filed as functional, Egg. The conditions noted are these: route oral. In outline: as §1
The species entered for assay [10] is Canis familiaris. The assay is described as follows: Percent reduction in Ancylostoma eggs per gram, after oral treatment of 100 mg/dog dose of compound in a single treatment. It is filed as functional, Canis lupus familiaris, Egg. Summed up: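 Dogs naturally infected with Toxascaris leonina were experimentally infected with mixed Ancylostoma caninum and Uncinaria stenocephala larvae. Finely ground compound was given orally in gelatin capsules. Fecal egg counts were taken three times before and three times after treatment, and activity was taken as the fall in egg counts.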

Assay [11] relates to Ovis aries. Description: Percent reduction in Nematodirus eggs per gram, after treatment with 100 mg/kg dose of compound perorally in sheep. To be noted: route oral. The class given is functional, Egg. Summed up: as §2
Assay [12] is filed under the species Mus musculus. Description: Percent clearance of Hymenolepis nana from mouse after oral treatment of 0.45 mg/mouse/day. The class given is functional. Summed up: as §3
Assay [13] is filed under the species Mus musculus. Description: Percent clearance of Nematospiroides dubius from mouse after oral treatment of 0.45 mg/mouse/day. The class given is functional. In outline: as §3
Assay [14] has as its system Ovis aries. The assay is described as follows: Percent reduction in Trichuris eggs per gram, after treatment with 200 mg/kg dose of compound perorally in sheep. The conditions noted are these: dose 100 mg/kg; route oral; in the assay text read “100 mg/kg” for “200 mg/kg”. It is filed as functional, Egg. Summed up: as §1
Assay [15] relates to Ovis aries. Description: Percent reduction in Oesophagostomum eggs per gram, after treatment with 200 mg/kg dose of compound perorally in sheep. The class given is functional, Egg. To be noted: dose 100 mg/kg; route oral; in the assay text read “100 mg/kg” for “200 mg/kg”. Summed up:
as §2

For assay [16], the system named is Ovis aries. The assay is described as follows: Percent reduction in Haemonchus eggs per gram, after treatment with 200 mg/kg dose of compound perorally in sheep. The conditions noted are these: dose 100 mg/kg; route oral; in the assay text read “100 mg/kg” for “200 mg/kg”. It is filed as functional, Egg. Summed up: as §2
The subject of assay [17] is Ovis aries. The assay is described as follows: Percent reduction in Nematodirus eggs per gram, after treatment with 200 mg/kg dose of compound perorally in sheep. The class given is functional, Egg. To be noted: route oral. Summed up:
as §2

Turning to `O=[N+]([O-])c1ccc(N/N=C(\Cl)c2ccccc2)cc1`, the Reduction in [1] was found to be 0%; in assay [2], 57%; in assay [3], 33%; in [4], 100%; in assay [5], 0%; in [6], 100%. Moreover, the Reduction in assay [8] amounted to 0%; in [9], 58%; in [10], 0%; in assay [11] it was 0%. The Parasite_Clearance in assay [7] turned out to be 0%.
With `Cl/C(=N\Nc1ccccc1)c1ccccc1`, the Parasite_Clearance came out at 40% in [12] and 100% in [13]. Moreover, the Reduction in assay [14] was found to be 0%; in assay [15] it was 89%; in assay [16], 87%; in assay [17], 100%.
